Tests used:
[1] = Antiproliferative activity against human Med8A cells after 72 hrs by Celltiter-Glo assay; format: functional, cell-based
[2] = biological target: T1, Protein deacetylase HDAC6 (Homo sapiens, UniProt Q9UBN7); test: Inhibition of full length human recombinant N-terminal GST-tagged HDAC6 expressed in baculovirus infected sf9 cells Z-(Ac)Lys-AMC as substrate measured after 90 mins by fluorescence assay
T1 sequence (Q9UBN7 whole entry): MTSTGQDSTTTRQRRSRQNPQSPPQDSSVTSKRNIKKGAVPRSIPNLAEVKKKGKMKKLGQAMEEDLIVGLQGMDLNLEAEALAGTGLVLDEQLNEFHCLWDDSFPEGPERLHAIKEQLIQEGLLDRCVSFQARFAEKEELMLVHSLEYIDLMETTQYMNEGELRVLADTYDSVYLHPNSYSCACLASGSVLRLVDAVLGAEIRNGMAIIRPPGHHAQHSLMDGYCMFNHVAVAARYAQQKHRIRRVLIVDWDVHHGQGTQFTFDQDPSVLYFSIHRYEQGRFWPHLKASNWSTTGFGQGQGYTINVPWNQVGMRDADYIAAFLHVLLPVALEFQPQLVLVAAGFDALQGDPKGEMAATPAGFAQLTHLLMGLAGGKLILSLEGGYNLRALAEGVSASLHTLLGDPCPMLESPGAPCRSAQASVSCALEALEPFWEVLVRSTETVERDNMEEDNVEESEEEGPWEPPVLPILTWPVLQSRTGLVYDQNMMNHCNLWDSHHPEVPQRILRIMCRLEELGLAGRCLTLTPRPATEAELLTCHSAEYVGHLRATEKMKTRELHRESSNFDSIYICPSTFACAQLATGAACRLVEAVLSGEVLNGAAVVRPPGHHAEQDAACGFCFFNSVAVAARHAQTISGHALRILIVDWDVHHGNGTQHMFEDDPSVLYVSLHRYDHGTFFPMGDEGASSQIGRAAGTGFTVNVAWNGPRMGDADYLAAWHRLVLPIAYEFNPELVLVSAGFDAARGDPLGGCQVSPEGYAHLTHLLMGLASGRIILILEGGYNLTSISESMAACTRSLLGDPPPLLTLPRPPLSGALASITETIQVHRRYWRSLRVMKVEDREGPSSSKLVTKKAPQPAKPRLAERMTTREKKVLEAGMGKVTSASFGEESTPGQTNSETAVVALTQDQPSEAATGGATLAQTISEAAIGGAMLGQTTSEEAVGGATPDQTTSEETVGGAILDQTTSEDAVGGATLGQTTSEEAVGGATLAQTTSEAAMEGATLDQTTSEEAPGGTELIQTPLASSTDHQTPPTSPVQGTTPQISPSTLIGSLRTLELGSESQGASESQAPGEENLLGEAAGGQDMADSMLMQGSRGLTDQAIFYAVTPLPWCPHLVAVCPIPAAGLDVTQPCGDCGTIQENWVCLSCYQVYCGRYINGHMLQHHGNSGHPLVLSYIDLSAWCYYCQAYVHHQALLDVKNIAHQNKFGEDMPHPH

Homo sapiens [3] = species: Homo sapiens; test: Selectivity index, ratio of IC50 for human recombinant HDAC8 to IC50 for full length human recombinant N-terminal GST-tagged HDAC6 expressed in baculovirus infected sf9 cells
Summary of the method: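 Ratio of isolated-enzyme IC50 values. HDAC1, HDAC6 and HDAC8 IC50s were each the mean ± SD of three independent experiments.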

CAL-27 [4] = test: Potentiation of 2 uM cisplatin-induced cytotoxicity against human CAL27 cells assessed as decrease in cell viability by measuring combination index at 500 uM preincubated for 48 hrs followed by cisplatin treatment measured after 72 hrs by MTT assay; format: functional; settings: in the assay text read “at 500 nM” for “at 500 uM”
Summary of the method: (§1)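 HDAC inhibitor was added 48 h before cisplatin, then cells were exposed to cisplatin for 72 h and viability was read by MTT assay. Combination index was computed by the Chou–Talalay method: CI > 1 is antagonism, CI = 1 additive, CI < 0.9 synergism. Points with fraction affected below 0.20 were flagged.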

CAL-27 [5] = test: Potentiation of 2 uM cisplatin-induced cytotoxicity against human CAL27 cells assessed as decrease in cell viability by measuring combination index at 800 uM preincubated for 48 hrs followed by cisplatin treatment measured after 72 hrs by MTT assay; format: functional; settings: in the assay text read “at 800 nM” for “at 800 uM”; summary of the method: as §1
[6] = biological target: T2, Histone deacetylase 1/6 (Homo sapiens) (UniProt Q13547+Q9UBN7); test: Inhibition of HDAC1/HDAC6 in human Cal27CisR cells assessed as potentiation of 5 uM cisplatin-induced cytotoxicity by measuring combination index at 800 uM preincubated for 48 hrs followed by cisplatin treatment measured after 72 hrs by MTT assay; format: cell-based
T2 sequence (Q13547 whole entry, looked up, one chain of several): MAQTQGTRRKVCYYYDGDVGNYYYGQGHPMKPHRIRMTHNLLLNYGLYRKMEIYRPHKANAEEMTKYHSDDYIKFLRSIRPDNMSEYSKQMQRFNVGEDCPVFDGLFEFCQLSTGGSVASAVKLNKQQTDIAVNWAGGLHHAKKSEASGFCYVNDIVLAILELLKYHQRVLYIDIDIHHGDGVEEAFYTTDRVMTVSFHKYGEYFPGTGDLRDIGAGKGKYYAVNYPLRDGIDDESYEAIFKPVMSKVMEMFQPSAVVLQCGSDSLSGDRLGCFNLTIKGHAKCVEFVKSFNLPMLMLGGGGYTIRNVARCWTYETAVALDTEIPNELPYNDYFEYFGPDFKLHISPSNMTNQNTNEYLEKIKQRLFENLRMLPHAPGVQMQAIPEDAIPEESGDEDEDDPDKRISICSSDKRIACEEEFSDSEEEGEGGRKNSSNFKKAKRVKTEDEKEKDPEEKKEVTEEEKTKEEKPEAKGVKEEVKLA
Summary of the method: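 Cal27 and cisplatin-resistant Cal27CisR cells were preincubated with the HDAC inhibitor for 48 h, then given cisplatin in combination. Viability was read by MTT after 72 h. The combination index was computed by the Chou–Talalay method: CI > 1 is antagonism, CI = 1 is additive, and CI < 0.9 is synergism. Points with fraction affected below 0.20 were flagged.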

Homo sapiens [7] = species: Homo sapiens; test: Selectivity ratio of IC50 for recombinant human N-terminal GST-tagged/C-terminal His-tagged HDAC4 to IC50 for full length human recombinant N-terminal GST-tagged HDAC6 expressed in baculovirus infected sf9 cells
Summary of the method: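 Ratio of isolated-enzyme IC50 values. The HDAC4 IC50 was determined in duplicate by an external contract service. The HDAC6 IC50 was the mean ± SD of three independent experiments.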

[8] = biological target: T2, Histone deacetylase 1/6 (Homo sapiens); test: Inhibition of HDAC1/HDAC6 in human Cal27CisR cells assessed as potentiation of 10 uM cisplatin-induced cytotoxicity by measuring combination index at 600 nM preincubated for 48 hrs followed by cisplatin treatment measured after 72 hrs by MTT assay
[9] = biological target: T2, Histone deacetylase 1/6 (Homo sapiens); test: Inhibition of HDAC1/HDAC6 in human Cal27CisR cells assessed as potentiation of 20 uM cisplatin-induced cytotoxicity by measuring combination index at 500 nM preincubated for 48 hrs followed by cisplatin treatment measured after 72 hrs by MTT assay
[10] = biological target: T2, Histone deacetylase 1/6 (Homo sapiens); test: Inhibition of HDAC1/HDAC6 in human Cal27CisR cells assessed as potentiation of 20 uM cisplatin-induced cytotoxicity by measuring combination index at 800 nM preincubated for 48 hrs followed by cisplatin treatment measured after 72 hrs by MTT assay
[11] = biological target: T2, Histone deacetylase 1/6 (Homo sapiens); test: Inhibition of HDAC1/HDAC6 in human Cal27CisR cells assessed as potentiation of 3.16 uM cisplatin-induced cytotoxicity by measuring combination index at 500 nM preincubated for 48 hrs followed by cisplatin treatment measured after 72 hrs by MTT assay

SMILES | IC50 [1] | IC50 [2] | Ratio IC50 (Homo sapiens [3]) | CI (CAL-27 [4]) | CI (CAL-27 [5]) | CI [6] | Ratio IC50 (Homo sapiens [7]) | CI [8] | CI [9] | CI [10] | CI [11]
COc1cc(NC(=O)NOCCCCCC(=O)NO)c2nccc(C)c2c1 | 600 nM | 24.8 nM | > 100 | 0.27 | 0.38 | 0.23 | > 3500 | 0.2 | 0.26 | 0.28 | 0.71
COc1cc(NC(=O)NOCCCCCC(=O)NO)c2ncccc2c1 | 1210 nM | 6.1 nM | > 100 | 0.49 | 0.43 | 0.37 | > 3500 | 0.36 | 0.35 | 0.37 | < 0.2
COc1cc(NC(=O)NOCCCCCC(=O)NO)c2nc(OC)cc(C)c2c1 | 590 nM | 2.8 nM | 550 | 0.42 | 0.66 | 0.26 | > 3500 | 0.17 | 0.2 | 0.21 | 0.26

From ChEMBL document CHEMBL4014350, “Alkoxyurea-Based Histone Deacetylase Inhibitors Increase Cisplatin Potency in Chemoresistant Cancer Cell Lines” (J Med Chem, 2017)
